We go through 39 compounds from ChEMBL document CHEMBL4513216, “Probing the Open Global Health Chemical Diversity Library for Multistage-Active Starting Points for Next-Generation Antimalarials” (ACS Infect Dis, 2020).

The data set in a line: Toxicity liver stage against HepG2, at 10uM. The format is cell-based. Further details: test concentration 10 uM, cell line HepG2-A16-CD81EGFP. Particulars: human, HepG2-A16-CD81EGFP cells; read-out: INHIBITION
The procedure, abridged:
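Uninfected HepG2-A16-CD81EGFP cells, 3 × 10^3 per well, 1536-well, plated on prespotted compound at 10 μM final, parasite-free screening media added to match infected plates; puromycin 10 μM positive, DMSO 0.5% negative; run in parallel with 48 h PbLuc assay at 37 °C, 5% CO2; viability by CellTiter-Glo luminescence, normalized to controls.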
On to `CS(=O)(=O)Cc1ccc(C(=O)NCc2ccc(Cl)cc2Cl)cc1`, for which the cytotoxicity at 10 µM is -47.6%.

As for `CS(=O)(=O)N1C[C@H]2CC[C@@H](C1)N(C/C=C/c1ccc(F)cc1)C2`, the cytotoxicity at 10 µM was -15.5%.

Turning to `CSCC(C)(O)CNc1cccc(F)c1C(C)=O` (centres undefined), the cytotoxicity at 10 µM is 2.19%.

In the case of `CS(=O)(=O)N1CC[C@]2(C[C@@H](OCC3CCC3)CO2)C1`, the cytotoxicity at 10 µM is -6.66%.

In the case of `Cc1nc(C)n(CC2CCCN(CCCOc3ccc(F)cc3)C2)n1` (centres undefined), the cytotoxicity at 10 µM is -3.08%.

With `Cn1ncc2c(N3CCCN(C(=O)c4ccsc4)CC3)ncnc21`, the cytotoxicity at 10 µM is -10.6%.

`CC(C)OCCN1CCN(C(C)c2nc(C3CC3)no2)CC1` (centres undefined): the cytotoxicity at 10 µM came out at 2.07%.

Regarding `O=C(O)C1(Cc2ccc(F)cc2F)CCCN(Cc2ccccn2)C1` (centres undefined), the cytotoxicity at 10 µM is 7.65%.

Take `CN(C)S(=O)(=O)N1CC[C@]2(C[C@@H](OCC3CC3)CO2)C1`: the cytotoxicity at 10 µM was determined as 8.88%.

Turning to `CC1(C)OCC2(CO1)CN(S(=O)(=O)c1ccc(Cl)s1)C2`, the cytotoxicity at 10 µM is -0.295%.

For the compound `COc1ccccc1-n1nc(CC(C)C)nc1CSc1nnc(N)s1`, the cytotoxicity at 10 µM came out at 1.62%.

With `O=S(=O)(Cc1cccc(F)c1)NCC(O)Cc1ccccc1` (centres undefined), the cytotoxicity at 10 µM amounted to 9.01%.

For `O=C1NCCCC12CCN(S(=O)(=O)N1CCOCC1)C2` (centres undefined), the cytotoxicity at 10 µM was -1.16%.

With `CC1c2ncc(COc3cccnc3)n2CCN1C(=O)C1=CCCCC1` (centres undefined), the cytotoxicity at 10 µM stood at 3.39%.

For the compound `OCCN1CCC2(CCc3cc(-c4ccoc4)ccc32)CC1`, the cytotoxicity at 10 µM is -0.582%.

With `CN(Cc1cnn(C)c1)C(=O)CN1CCCC1Cn1cncn1` (centres undefined), the cytotoxicity at 10 µM amounted to 12.6%.

Take `Cc1cnn(CC2CCCCN2C(=O)c2ccc(N(C)C)nc2)c1` (centres undefined): the cytotoxicity at 10 µM is -13.2%.

`Cc1nc2c(c(N3CCCOCC3)n1)CCN(C(=O)N1CCCC1)CC2`: the cytotoxicity at 10 µM came out at 9.2%.

`c1cnc(NC2COC3(CCN(Cc4nccs4)CC3)C2)cn1` (centres undefined): the cytotoxicity at 10 µM is -79.9%.

For the compound `CCC(=O)N1CCC(NC2CCSCC2)C1` (centres undefined), the cytotoxicity at 10 µM turned out to be 2.85%.

Regarding `c1cncc(-c2noc(CN3CCCC3Cn3cccn3)n2)c1` (centres undefined), the cytotoxicity at 10 µM was -4.74%.

As to `COCC1(CNc2cc(C(C)C)nc(N)n2)CC1`, the cytotoxicity at 10 µM worked out at 29.4%.

Take `CCOC[C@H]1CC[C@H]2[C@H](CCN2S(=O)(=O)Cc2ccccc2)O1`: the cytotoxicity at 10 µM worked out at 8.61%.

Take `O=C(CCn1ccc2cc(Br)ccc21)NC[C@@H]1CCCN2CCCC[C@H]12`: the cytotoxicity at 10 µM was found to be 8.35%.

On to `CN(C)C(=O)Cc1ccccc1NCc1cccc2cccnc12`, for which the cytotoxicity at 10 µM was -1.81%.

With `O=C(c1ccc(=O)[nH]n1)N1CCCC(O)(CN2CCC(F)(F)CC2)CC1` (centres undefined), the cytotoxicity at 10 µM is -8.71%.

Turning to `COCCNC(=O)[C@H]1C[C@@H]2CCN(c3ncccn3)C[C@@H]2O1`, the cytotoxicity at 10 µM was -0.785%.

In the case of `COc1c(CNCc2cccc(Cn3cccn3)c2)c(C)nn1C`, the cytotoxicity at 10 µM amounted to 1.33%.

As to `Cc1nc(C(C)n2cc3[nH]cccc-3c2=O)cs1` (centres undefined), the cytotoxicity at 10 µM was -3.13%.

As to `Clc1snnc1CN(Cc1cccs1)C1CC1`, the cytotoxicity at 10 µM is -8.78%.

As for `Cc1ccc(N2CCc3ncnc(N(C)C)c3CC2)nn1`, the cytotoxicity at 10 µM was -102%.

For the compound `CCCN(CCC)c1ncc(S(=O)(=O)c2cccc(C)c2)c(N)n1`, the cytotoxicity at 10 µM is 11%.

On to `Cc1nc(NC(=O)CN2CCc3c(nc(C(C)C)n3C)C2)sc1C`, for which the cytotoxicity at 10 µM was -9.52%.

With `O=S(=O)(C1CC1)N1CC[C@H](OCC2CC2)[C@@H]1Cc1cccnc1`, the cytotoxicity at 10 µM was determined as 8.13%.

`CC(Cn1cccn1)NCc1csc(Cc2ccccc2)n1` (centres undefined): the cytotoxicity at 10 µM was -8.15%.

On to `Cc1ncsc1-c1nnc(C2CCN(Cc3ccccc3)CC2)o1`, for which the cytotoxicity at 10 µM is -6.39%.

Regarding `CC(C)(C)c1n[nH]c(C2CN(C(=O)CCc3cccs3)CCO2)n1` (centres undefined), the cytotoxicity at 10 µM is -10.6%.

With `O=C(c1c(O)cnc2ccccc12)N1CCCSCC1`, the cytotoxicity at 10 µM is -9.7%.

In the case of `CC(=O)NC(C(=O)N(C)Cc1nnc2n1CCC2)C(C)C` (centres undefined), the cytotoxicity at 10 µM is -7.85%.
